# Shown are actives, neighbours in structure and some others; about 2.9% of the full set was active somewhere.
# DENV2 CPE – inhibitors of DENV2 cytopathic effect, primary screen, cell-based, plate reader, single concentration. DENV2-infected cells, cytopathic effect rescue. CPE inhibition, % at 9.99 µM. 350,000 tested, 1.7% active; in the data active = CPE inhibition above about 20%, passing the limit was not always enough; tested in BHK-21 cells;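 also: 0% = median of neutral control wells and 100% = median of positive control wells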
# S100A4 MyoIIA – inhibitors of S100A4-myosin IIA peptide binding, primary screen, biochemical, fluorescence polarization, TAMRA-MyoIIA peptide. inhibition, % at 10.7 µM. 360,000 tested, 0.14% active;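 active = mean inhibition of at least 70% across replicates, with every replicate also reaching that level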
# Target sequence (P26447 whole entry, looked up): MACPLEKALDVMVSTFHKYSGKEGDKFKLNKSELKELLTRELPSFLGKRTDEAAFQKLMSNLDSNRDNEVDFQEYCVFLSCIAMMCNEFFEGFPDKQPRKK
#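 Compound dosing: one dose per compound; test system: human S100A4 monomer with TAMRA-labelled myosin IIA peptide; probe or stimulus: TAMRA-labelled myosin IIA heavy-chain peptide probe, 5 nM; medium: HEPES buffer with Ca2+, pH 7.2; schedule: 5 min incubation before reading; benchmarks: neutral control DMSO, positive control TFP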
# ERAP1 HTS inh – human ERAP1 aminopeptidase inhibitors, primary screen, biochemical, single point, plate reader; inhibition, % at 10.7 µM; Endoplasmic reticulum aminopeptidase 1 (Homo sapiens), Q9NZ08; 340,000 tested, 0.15% active; AID 652197, 2013; recombinant ERAP1, Leu-AMC fluorescence, 60 min;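 active = mean replicate inhibition of at least 30%, or all replicates individually reaching that 30% level; inactive = mean below 30% and not every replicate reaching it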;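 also: 0% = neutral control wells and 100% = L-leucinethiol positive control wells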
# SIRT5 inh – SIRT5 desuccinylase inhibitors, primary screen, biochemical, fluorescence imaging, single point, set 5. NAD-dependent protein deacylase sirtuin-5, mitochondrial (Homo sapiens), Q9NXA8. Purified SirT5, succinyl-peptide AMC, trypsin-coupled fluorescence. inhibition, % at 15 µM. 330,000 tested, 1.1% active; in the data active = inhibition above about 15%
# Target sequence (Q9NXA8 whole entry, looked up): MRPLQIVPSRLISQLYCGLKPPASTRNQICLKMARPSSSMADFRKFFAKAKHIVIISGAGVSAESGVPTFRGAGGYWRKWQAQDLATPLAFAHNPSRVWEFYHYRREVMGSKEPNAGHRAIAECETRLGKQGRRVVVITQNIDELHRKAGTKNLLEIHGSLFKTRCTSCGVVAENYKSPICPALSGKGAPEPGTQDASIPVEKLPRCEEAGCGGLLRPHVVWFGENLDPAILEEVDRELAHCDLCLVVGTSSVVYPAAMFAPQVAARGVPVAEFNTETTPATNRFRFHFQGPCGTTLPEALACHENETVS
# CAL PDZ FP-1 – untagged CAL PDZ binding inhibitors, primary screen, biochemical, fluorescence polarization, HTS | inhibition, % at 24.9 µM | 300,000 tested, 0.92% active | purified CAL PDZ, TMR-peptide fluorescence polarization, 1 h | Golgi-associated PDZ and coiled-coil motif-containing protein (Homo sapiens), Q9HD26;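 active = mean inhibition of at least 30% with at least half of replicates also reaching 30%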;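 also: 0% = DMSO neutral control and 100% = excess unlabeled competitor peptide PRC23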
# CAL PDZ FP-2 – CAL PDZ peptide-binding inhibitors, primary screen, biochemical, fluorescence polarization, Cer-tagged CAL PDZ, HTS; purified CAL PDZ, TMR-peptide fluorescence polarization, 1 h; inhibition, % at 20 µM; AID 504414, 2011; 330,000 tested, 0.02% active;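 active = highest replicate inhibition of at least 40%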;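 also: plate controls were DMSO neutral control wells for no effect and unlabeled competitor peptide control wells for full effect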
#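 System: tagged CAL PDZ domain. Schedule: 1 h room-temperature incubation prior to read. Signal: fluorescence polarization (mP). Measure: percent inhibition from loss of millipolarization.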
# The depositor's hits bear a star; ? = inconclusive; / = not tested or not shown.
SMILES,DENV2 CPE,S100A4 MyoIIA,ERAP1 HTS inh,SIRT5 inh,CAL PDZ FP-1,CAL PDZ FP-2
COC(=O)/C(C#N)=C/c1ccc(-c2ccc(S(N)(=O)=O)cc2)o1,8,6,/,5,36*,-2
C[C@@H]1CN([C@@H](C)CO)C(=O)c2cc(NS(=O)(=O)c3ccccc3)ccc2O[C@H]1CN(C)Cc1ccc(-c2ccccc2)cc1,8,-22,0,12,/,/
C[C@H]1CN([C@@H](C)CO)C(=O)c2ccccc2-c2ccccc2CO[C@H]1CN(C)Cc1ccc(C(F)(F)F)cc1,50*,1,7,8,/,/
CC(C)(C)n1nnnc1C(c1cccc(C(F)(F)F)c1)N1CCOCC1 (centres undefined),4,-1,6,1,-3,-6
CS(=O)(=O)N(Cc1ccc(C(=O)NN=C2CCCCCC2)cc1)c1ccccc1,110*,-1,5,-2,-2,-2
Cc1csc(NC(=O)c2ccc(S(C)(=O)=O)cc2)n1,-2,-12,-2,19*,2,0
C[C@@H]1CCCCO[C@H](CN(C)S(=O)(=O)c2ccccc2)[C@H](C)CN([C@H](C)CO)C(=O)c2cc(NC(=O)Nc3cccc4ccccc34)ccc2O1,3,-4,-5,-3,/,/
O=C(C[C@@H]1C[C@H]2c3cc(NC(=O)Nc4ccc(C(F)(F)F)cc4)ccc3O[C@H]2[C@H](CO)O1)NCc1ccc2c(c1)OCO2,3,-5,-2,27*,/,/
Cc1cc(C)n(CC(=O)c2cccc([N+](=O)[O-])c2)n1,-1,-4,0,-1,36*,-1
O=C(c1ccco1)N1CCCN(Cc2nc(-c3cccs3)no2)CC1,4,0,2,21*,-2,0
COCCCN1C(=O)C(CC(=O)NC2CCCCC2)CC(C(=O)N(C(C)C)C(C)C)=C1C (centres undefined),27*,3,-1,-7,/,/
CCC(C)[C@H](NC(=O)[C@@H]1Cc2ccccc2CN1)C(=O)NCc1ccc(OC)cc1 (some centres undefined),?,-1,2,0,-4,0
Cc1ccc(S(=O)(=O)Nc2ccc3c(c2)C(=O)N([C@H](C)CO)C[C@H](C)[C@H](CN(C)C(=O)Nc2ccc(C(F)(F)F)cc2)OCCCC[C@@H](C)O3)cc1,5,-3,-9,6,/,/
C[C@@H]1CN([C@H](C)CO)C(=O)c2cc(NC(=O)CCC(F)(F)F)ccc2O[C@@H](C)CCCCO[C@H]1CN(C)S(C)(=O)=O,?,-32,3,3,/,/
COCC(=O)N1CCCCN2[C@H](C1)[C@@H](c1ccc(-c3ccc(F)cc3)cc1)[C@@H]2CO,16,0,-1,-7,/,/
N#Cc1ccc(-c2ccc([C@@H]3[C@H]4CN(S(=O)(=O)c5ccccc5)CCCCN4[C@H]3CO)cc2)cc1,7,12,2,1,/,/
CCOc1ccc(NC(=O)C2CCCN2C(=O)Oc2ccccc2)cc1 (centres undefined),-5,-3,57*,2,-6,0
COCCCNC(=O)/C(C#N)=C1\N=C(NC(=O)c2cccs2)c2ccccc21,-4,1,54*,-1,-6,2
COc1cccc(NC(=O)N2[C@@H]3CNC[C@H]2C3c2ccc(-c3cccc(OC)c3)cc2)c1 (some centres undefined),-5,4,4,2,/,/
COc1ccc(S(=O)(=O)N(C)C[C@H]2Oc3ccc(NS(=O)(=O)c4c(C)noc4C)cc3CC(=O)N([C@H](C)CO)C[C@@H]2C)cc1,-5,?,1,-5,/,/
COc1ccccc1-c1cn(CC[C@H]2CC[C@H](NC(=O)C3CC3)[C@H](CO)O2)nn1,-1,-7,-2,2,/,/
C[C@H](CO)N1C[C@H](C)[C@@H](CN(C)S(=O)(=O)c2cccs2)OCCCC[C@H](C)Oc2ccc(NC(=O)C3CCCCC3)cc2C1=O,2,-5,0,2,/,/
